The list is not random: actives were taken first. Their share in the collection is about 3.5%.
RGS4 pot – RGS4 potentiators or activators, primary screen, cell-based, HEK293 M3R inducible RGS4, calcium flux; 0.92% of 310,000 active; B-score at 10 µM; AID 463111, 2010; carbachol calcium flux Fluo4; stronger effect = lower value;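 active = B-score of the integrated calcium signal more than 4 SD below the library mean, with starting fluorescence not abnormally high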;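 also: negative B-score means reduced calcium response which marks RGS4 activation or potentiation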
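Assay system: Inducible-RGS4 HEK293 cells carrying M3 receptor | Schedule: Compound preincubation 20 min at room temperature before agonist | Signal: Kinetic calcium fluorescence imaging with Fluo4-AM dye, 2 µM | Read-out basis: B score from integrated fluorescence ratio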
MrgX1 PAM – positive allosteric modulators of MrgX1, primary screen, HEK293 cells, Fluo-4 calcium flux. Mas-related G-protein coupled receptor member X1 (Homo sapiens), Q96LB2. FDSS; stronger effect = higher value. 0.63% of 310,000 active. B-score at 10 µM;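 active = plate-corrected calcium response at least 3 library SD above typical, normal starting fluorescence, not activating the receptor alone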;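 also: compound read alongside a low EC10 to EC30 dose of BAM8-22 agonist; peak minus trough fluorescence over baseline measured at the second addition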
MrgX1 ag – agonists of human MrgX1 receptor, primary screen, HEK293 cells, Fluo-4 calcium flux; Fluo-4 calcium fluorescence, agonist mode; stronger effect = higher value; B-score at 10 µM; 0.44% of 310,000 active; AID 588627, 2011;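 active = calcium response B-score plate-corrected fluorescence ratio at least 3 library SD, with starting fluorescence B-score inside 5 SD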
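Test system: Stable human MrgX1 HEK293 cell line | Schedule: Overnight plating before 1 h dye loading | Read-out basis: Baseline-normalised fluorescence change ratio, B-scored | Detection: Kinetic calcium dye fluorescence, Fluo-4 NW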
RGS4 block – RGS4 inhibitors, primary screen, cell-based, HEK293 M3R inducible RGS4, calcium flux | Regulator of G-protein signaling 4 (Homo sapiens), P49798 | Fluo-4 calcium flux; stronger effect = higher value; triggered by carbachol at its EC20 | B-score at 10 µM | 0.45% of 310,000 active | AID 463165, 2010;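 active = B-score, a plate-corrected calcium signal, over three deviations above library mean, with baseline fluorescence within five deviations of library mean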;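 also: RGS4 expression induced by doxycycline in cells with stable M3 receptor; B-score is computed from the integrated fluorescence ratio over baseline after carbachol; higher B-score means a larger calcium signal and so more RGS4 inhibition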
Target sequence (P49798 whole entry, looked up): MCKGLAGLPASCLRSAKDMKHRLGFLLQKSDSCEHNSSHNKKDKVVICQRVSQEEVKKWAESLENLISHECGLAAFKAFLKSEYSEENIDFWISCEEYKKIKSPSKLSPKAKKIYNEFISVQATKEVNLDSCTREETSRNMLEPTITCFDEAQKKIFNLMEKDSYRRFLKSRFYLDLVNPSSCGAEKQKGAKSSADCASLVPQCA
MrgX1 antagonist – antagonists of human MrgX1 receptor, primary screen, HEK293 cells, Fluo-4 calcium flux; B-score at 10 µM; 1.3% of 310,000 active; AID 588676, 2011; BAM8-22 antagonism; stronger effect = lower value;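 active = calcium-response B-score plate-corrected more than 3 library SD below zero, starting fluorescence within 5 deviations, no agonist response on first addition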;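 also: peak minus trough fluorescence over baseline after final BAM8-22 challenge near maximal dose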
RGS4 block valid – enhanced carbachol calcium response, M3R/RGS4 cells, RGS4 inhibitor project, cell-based, validation screen, HEK293 M3R/RGS4, calcium flux | shares compounds with RGS4 block | carbachol calcium Fluo-4 fluorescence; carbachol added at its EC20; 0 = buffer wells, 100 = carbachol control | calcium response, % at 10 µM | 65% of 1,700 active | AID 492999, 2010;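 active = duplicate-averaged calcium response above the buffer-only control mean plus 5 SD of those controls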;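 also: integrated fluorescence ratio F max minus min over baseline F0; higher response in RGS4-induced cells means RGS4 inhibition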
RGS4 uninduced – carbachol calcium response in non-induced M3R cells, confirmation, counter-screen for RGS4 inhibitor project, cell-based, HEK293 M3R. shares compounds with RGS4 block. carbachol calcium Fluo-4; submaximal (EC20) carbachol stimulus; buffer wells 0%, carbachol control wells 100%. activity (percent), % at 10 µM. 20% of 1,900 active; call rule not given here;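 also: RGS4 induction absent so cells express M3R without RGS4; higher means more calcium signal and flags a non-specific hit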
RGS4 inh ctr2 – second RGS4 inhibitor counter-screen in uninduced cells lacking carbachol; shares compounds with RGS4 block; HEK293 M3R/RGS4 non-induced, Fluo-4 calcium, no carbachol; normalised: buffer wells 0%, carbachol wells 100%; 22% of 1,900 active; calcium response (agonist-mode artifact), % at 10 µM;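 active = duplicate-averaged calcium rise in uninduced cells above buffer wells' mean plus 5 SD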
* hit, by the source's call; i = inactive; . = no result shown.

SMILES	RGS4 pot	MrgX1 PAM	MrgX1 ag	RGS4 block	MrgX1 antagonist	RGS4 block valid	RGS4 uninduced	RGS4 inh ctr2
COc1cc(/C=N/n2c(C3CCCCC3)n[nH]c2=S)ccc1O	i	i	i	i	i	.	.	.
CC(C(=O)Nc1ccc(F)c(F)c1F)N(C)CC(=O)Nc1ccccc1Br (stereo not drawn)	i	i	i	i	i	.	.	.
CC(=O)c1ccc(-n2c(=O)[nH]c(=O)c3c(N)c(C(=O)c4ccc(Cl)cc4)sc32)cc1	i	i	i	i	i	.	i	i
CC(C)(CO)NS(=O)(=O)c1ccc2c(c1)C(=NO)c1cc(S(=O)(=O)NC(C)(C)CO)ccc1-2	i	i	i	11.2*	i	16.0%*	i	i
COc1ccc(CCNC(=O)c2ccc(NS(=O)(=O)c3ccc4[nH]c(=O)[nH]c4c3)cc2)cc1	i	i	i	i	i	.	.	.
CC(C)CN1C(=O)C(=O)N(CC(=O)c2ccc[nH]2)C1=O	i	i	i	i	i	.	.	.
Cc1cc(-c2csc(Nc3ccccn3)n2)ccc1F	i	i	i	5.41*	i	16.5%*	i	i
CCn1c(=O)c2cc(C(=O)N(C)c3ccc(OC)cc3OC)sc2c2ccccc21	i	i	i	i	i	.	.	.
Clc1ccc(-c2ccc(C=Nc3ccc(N4CCOCC4)cc3)o2)c(Cl)c1	i	i	i	5.41*	i	i	i	16.5%*
COC(=O)c1c(C)oc2c1cc(NS(=O)(=O)c1ccc(C(=O)O)cc1)c1ccccc12	i	i	i	5.61*	i	15.5%*	i	i
O=C(O)CSCC(=O)Nc1ccc(-c2nc3ccccc3s2)cc1	i	i	i	i	i	.	.	.
Cc1ccc(S(=O)(=O)NC(C(=O)N2CCOCCOCCOCC2)c2ccccc2)cc1 (stereo not drawn)	i	i	i	i	i	.	.	.
Cc1cccc(C(=O)NCCNc2nc3cc(C)c(C)cc3cc2C)c1	i	i	i	i	i	i	i	i
O=c1[nH]c(-c2ccccc2Cl)nc2c1sc(=S)n2-c1ccccc1	i	.	.	5.12*	.	12.0%*	i	i
CC1=C(C(=O)OCC(C)C)C(c2ccc(F)cc2)NC(=O)N1 (stereo not drawn)	i	i	i	i	i	.	.	.
COc1ccc(CCNC(=O)CCC2COc3ccccc3O2)cc1OC (stereo not drawn)	i	i	i	i	i	i	i	i
C/C(=N\O)C(C)(C)Nc1ccc(F)cc1	i	i	i	i	i	.	.	.
CCOC(=O)C1CCCN(C(=O)C(C)Oc2ccc(Cl)cc2Cl)C1 (stereo not drawn)	i	i	i	i	i	.	.	.
N=C1/C(=C/c2cccn2Cc2ccc(F)cc2)C(=O)N=C2SC=CN12	i	i	i	i	i	.	i	21.0%*
CCSc1n[nH]c2nc3c(c(=O)n12)C1(CCCC1)Cc1ccccc1-3	i	i	i	i	i	.	i	i
CCN1CCc2nc(NC(=O)CC(c3ccccc3)c3ccccc3)sc2C1	i	i	i	i	i	.	.	.

Screening results: PubChem BioAssay, Johns Hopkins Ion Channel Center
